Legend:
Type in all cases: in vitro ADME
[1] = test system: uridine glucuronosyl transferases (UGTs); assay: Glucuronide conjugation in human liver S9 with UDPGA; settings: human liver S9 + UDP glucuronic acid, 2 h
[2] = test system: uridine glucuronosyl transferases (UGTs); assay: Glucuronide conjugation in rat liver S9 with UDPGA; settings: rat liver S9 + UDP glucuronic acid, 2 h
[3] = test system: Phase II conjugative enzymes; assay: Phase II conjugation reactions; settings: rat enzymes (printed: rat microsomes)
In short: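 Three rat liver S9 incubations in pH 7.4 phosphate at 37 °C, each with test compound 100 μM and MgCl2 1 mM. Glucuronidation used 2 mg/mL S9 activated with alamethicin on ice 15 min, plus UDPGA 5 mM. Sulfation used 2 mg/mL S9 plus PAPS 0.2 mM. Glutathione conjugation used 10 mg/mL S9 plus glutathione 0.2 mM. Parent loss by LC-MS/MS over 120 min.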

[4] = test system: glutathione-S-transferases (GSTs); assay: Glutathione conjugation in rat liver S9; settings: rat enzymes
In short: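 Rat liver S9 (10 mg/mL) in 0.1 M potassium phosphate, pH 7.4, with test compound 100 μM and MgCl2 1 mM (final), preincubated 5 min at 37 °C. Reaction started with glutathione 0.2 mM final. Controls: acetaminophen as positive, no-glutathione as negative. Samples taken over 0–120 min, quenched in cold methanol with internal standard. Parent measured by HILIC LC-MS/MS; % intact at 120 min vs time zero, mean ± %CV.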

[5] = test system: sulfotransferases (SULTs); assay: Sulfoconjugation in rat liver S9 with PAPS; settings: rat liver S9, 2 h
In short: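 Sulfotransferase reaction in rat liver S9 (2 mg/mL), 0.1 M potassium phosphate pH 7.4, with 1 mM MgCl2 and test compound at 100 μM final. After 5 min preincubation at 37 °C, PAPS was added to 0.2 mM. Controls: 7-hydroxycoumarin as positive, PAPS-free as negative. Aliquots to 120 min stopped with ice-cold methanol plus internal standard. LC-MS/MS of parent; percent intact relative to time zero.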

Row | Structure (SMILES) | stability towards Phase II conjugative enzymes (in words) [3] | formation of glutathione conjugates (in words) [4] | also measured
1 | CN[C@@H]1[C@H](O)[C@H](NC)[C@H]2O[C@]3(O)[C@H](O[C@@H]2[C@H]1O)O[C@H](C)C[C@H]3NC(=O)Cc1ccc(O)cn1 [Compound 1810] | complete stability | – | % parent compound remaining intact [1]: above 93%; % parent compound remaining intact [2]: above 93%
2 | CN[C@@H]1[C@H](O)[C@H](NC)[C@H]2O[C@]3(O)[C@H](O[C@@H]2[C@H]1O)O[C@H](C)C[C@H]3NC(=O)Cc1cc(Cl)ccn1 [Compound 1544] | – | formed glutathione conjugates | –
3 | CN[C@@H]1[C@H](O)[C@H](NC)[C@H]2O[C@]3(O)[C@H](O[C@@H]2[C@H]1O)O[C@H](C)C[C@H]3NC(=O)Cc1ccc(Cl)cn1 [Compound 1599] | complete stability | – | –
4 | CN[C@@H]1[C@H](O)[C@H](NC)[C@H]2O[C@]3(O)[C@H](O[C@@H]2[C@H]1O)O[C@H](C)C[C@H]3NC(=O)Cc1cc(Cl)c(OC)cn1 [Compound 1878] | – | formed glutathione conjugates | –
5 | CN[C@@H]1[C@H](O)[C@H](NC)[C@H]2O[C@]3(O)[C@H](O[C@@H]2[C@H]1O)O[C@H](C)C[C@H]3NC(=O)Cc1cc(Cl)c(C)cn1 [Compound 1666] | – | formed glutathione conjugates | sulfoconjugation (in words) [5]: no metabolism
6 | CN[C@@H]1[C@H](O)[C@H](NC)[C@H]2O[C@]3(O)[C@H](O[C@@H]2[C@H]1O)O[C@H](C)C[C@H]3NC(=O)Cc1ccc(F)cn1 [Compound 1445] | complete stability | – | –
7 | CN[C@@H]1[C@H](O)[C@H](NC)[C@H]2O[C@]3(O)[C@H](O[C@@H]2[C@H]1O)O[C@H](C)C[C@H]3NC(=O)Cc1cc(Cl)c(F)cn1 [Compound 1661] | complete stability | – | –
